TRPC4 inh: inhibitors of mouse TRPC4 channel. 300,000 tested, 0.39% active. HEK293 TRPC4beta/mu-opioid, DAMGO-evoked Fluo4 calcium flux; active compounds read low. B-score at 10 µM;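 active = B-score over 3 SD under the library average, no early fluorescence shift, positive overall ratio signal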
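Material: HEK293 cells with stable TRPC4beta plus mu-opioid receptor expression; probe or stimulus: DAMGO in two steps, submaximal then maximal; technique: Fluo4 calcium fluorescence by kinetic imaging, 5 s 1 Hz baseline; measure: integrated fluorescence ratio relative to baseline, converted to per-well B score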
TRPC6 inhibitor: inhibitors of mouse TRPC6 channel | Q61143 | HEK293-TRPC6, membrane potential dye, ACh-evoked depolarization; active compounds read low | B-score at 10 µM | 310,000 tested, 1.1% active | AID 2553;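 active = B-score under library mean minus 3 SD, initial fluorescence not abnormally high, positive integrated signal ratio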;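 note: B-score derived from integrated fluorescence ratio over the kinetic read; more negative B-score means stronger inhibition of depolarization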
TRPC4 PAM: TRPC4 (mouse) allosteric potentiation; 310,000 tested, 0.42% active; Q9QUQ5; HEK293 TRPC4beta/mu-opioid, DAMGO EC20, Fluo-4 Ca2+ flux; active compounds read high; B-score at 10 µM;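 active = B-score of calcium response area above 5 SD of library B-scores, with initial fluorescence ratio within 5 SD of library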;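 note: B-score of integrated fluorescence ratio over time as area under calcium response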
TRPC6 act: activators of mouse TRPC6 channel | Q61143 | HEK293-TRPC6 membrane potential dye fluorescence; active compounds read high | B-score at 10 µM | 310,000 tested, 0.13% active | AID 2550;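 active = B-score of the integrated fluorescence ratio above library mean plus 3 SD, and starting fluorescence ratio within library mean plus 5 SD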;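 note: higher score means more depolarization so channel activation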
TRPC4 agonist: TRPC4 (mouse) channel activation; B-score at 10 µM; AID 2237; HEK293 TRPC4beta/mu-opioid, Fluo4 calcium fluorescence; active compounds read high; Q9QUQ5; 310,000 tested, 0.49% active;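 active = B-score above 5 SD of library B-scores, and initial fluorescence ratio not above library mean plus 5 SD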;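 note: positive B-score marks a calcium rise read as TRPC4 activation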
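system = HEK293 cells stably co-expressing mouse TRPC4beta and mu-opioid receptor | schedule = Fluo4 dye loading 45 min at room temperature, 110 s recording | measure = B-scored integrated calcium fluorescence ratio | signal = Fluo4 calcium-sensitive dye fluorescence, kinetic, 1 Hz baseline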
An asterisk follows results filed as active. In the library only some 2.3% were active in any assay of this set; here they are far more common.

For Cc1ccc(C)c(CN2CCC(CNC(=O)Nc3ccc(C)c(C)c3)CC2)c1 the results were TRPC4 inh inactive, TRPC6 inhibitor inactive, TRPC4 PAM 11*, TRPC6 act inactive and TRPC4 agonist inactive.
Screening COc1ccc(CCN2C(=O)CSC2=Nc2ccc(C(C)C)cc2)cc1OC returned TRPC4 inh inactive, TRPC6 inhibitor inactive, TRPC4 PAM inactive, TRPC6 act inactive and TRPC4 agonist inactive.
COc1ccc(COC(=O)c2ccc(Br)c(S(=O)(=O)N3CCOCC3)c2)cc1F was read as TRPC4 inh inactive, TRPC6 inhibitor inactive, TRPC4 PAM inactive, TRPC6 act inactive and TRPC4 agonist inactive.
CCn1cc(/C=C(\NC(=O)c2ccccc2F)C(=O)N2CCCC2)c2ccccc21 was read as TRPC4 inh inactive, TRPC6 inhibitor inactive, TRPC4 PAM inactive, TRPC6 act inactive and TRPC4 agonist inactive.
CCN1CCN(c2ccc(S(=O)(=O)N3CCCCC3)cc2NC(=O)c2cccc(C(F)(F)F)c2)CC1 was read as TRPC4 inh inactive, TRPC6 inhibitor inactive, TRPC4 PAM 29*, TRPC6 act inactive and TRPC4 agonist inactive.
CCOc1cc(CNCc2ccccc2)ccc1OCc1ccc(Cl)cc1 was read as TRPC4 inh inactive, TRPC6 inhibitor inactive, TRPC4 PAM inactive, TRPC6 act inactive and TRPC4 agonist inactive.
`CN(C(=O)Cn1cnc([N+](=O)[O-])n1)C1CCCCC1` gave TRPC4 inh inactive, TRPC6 inhibitor inactive, TRPC4 PAM inactive, TRPC6 act inactive and TRPC4 agonist inactive.
Clc1ccc(SCCCCn2ccnc2)cc1 was read as TRPC4 inh inactive, TRPC6 inhibitor inactive, TRPC4 PAM inactive, TRPC6 act inactive and TRPC4 agonist 75*.
Screening Nc1ccc(Br)c2c1C(=O)c1ccccc1C2=O returned TRPC4 inh inactive, TRPC6 inhibitor inactive, TRPC4 PAM inactive, TRPC6 act inactive and TRPC4 agonist inactive.
CC1CN(C(=O)COC(=O)c2ccc(Cl)nc2)CC(C)O1 (stereo not drawn) was read as TRPC4 inh inactive, TRPC6 inhibitor inactive, TRPC4 PAM inactive, TRPC6 act inactive and TRPC4 agonist inactive.
`O=C(CCOc1ccc(F)cc1)Nc1nccs1` gave TRPC4 inh inactive, TRPC6 inhibitor inactive, TRPC4 PAM inactive, TRPC6 act inactive and TRPC4 agonist inactive.
`CCOc1cccc(C2/C(=C(/O)c3ccc4c(c3)CC(C)O4)C(=O)C(=O)N2Cc2cccnc2)c1` (stereo not drawn) gave TRPC4 inh inactive, TRPC6 inhibitor inactive, TRPC4 PAM inactive, TRPC6 act inactive and TRPC4 agonist inactive.
`CN(CC(=O)OCC(=O)c1c(N)n(C)c(=O)n(C)c1=O)S(=O)(=O)c1ccc(Cl)cc1` gave TRPC4 inh inactive, TRPC6 inhibitor inactive, TRPC4 PAM inactive, TRPC6 act inactive and TRPC4 agonist inactive.
Screening CC(C)(C)c1cc(O)c(C(C)(C)C)cc1O returned TRPC4 inh inactive, TRPC6 inhibitor inactive, TRPC4 PAM inactive, TRPC6 act inactive and TRPC4 agonist 94*.
For Cn1c(N2CCN(C(=O)Nc3ccc(F)cc3)CC2)nc2ccccc21 the results were TRPC4 inh inactive, TRPC6 inhibitor inactive, TRPC4 PAM inactive, TRPC6 act inactive and TRPC4 agonist 88*.
Screening O=S(=O)(c1ccc(Cl)c(C(F)(F)F)c1)N1CCN(CC(O)COc2ccccc2F)CC1 (stereo not drawn) returned TRPC4 inh inactive, TRPC6 inhibitor inactive, TRPC4 PAM inactive, TRPC6 act inactive and TRPC4 agonist inactive.
For O=C(c1ccc(CN2CCOCC2)cc1)N1CCN(c2ccccc2)CC1 the results were TRPC4 inh -6*, TRPC6 inhibitor inactive, TRPC4 PAM inactive, TRPC6 act inactive and TRPC4 agonist inactive.
Screening CCCC1C(=O)N(Cc2ccccc2)C(=O)CC1C (stereo not drawn) returned TRPC4 inh inactive, TRPC6 inhibitor inactive, TRPC4 PAM inactive, TRPC6 act inactive and TRPC4 agonist inactive.
CC1CCc2c(C(=O)N3CCN(S(=O)(=O)c4cccs4)CC3)csc2C1 (stereo not drawn) was read as TRPC4 inh inactive, TRPC6 inhibitor inactive, TRPC4 PAM 29*, TRPC6 act inactive and TRPC4 agonist inactive.
For CCOc1ccc(S(=O)(=O)Nc2cccc(C(=O)NCC(c3ccccc3)N(C)C)c2)cc1 (stereo not drawn) the results were TRPC4 inh inactive, TRPC6 inhibitor inactive, TRPC4 PAM inactive, TRPC6 act inactive and TRPC4 agonist 198*.
For O=C(O)CCC(=O)N1CCN(c2nc3ccccc3s2)CC1 the results were TRPC4 inh inactive, TRPC6 inhibitor inactive, TRPC4 PAM 20*, TRPC6 act inactive and TRPC4 agonist inactive.
`COc1ccc(C(CNC(=O)CCOc2ccccc2)N(C)C)cc1` (stereo not drawn) gave TRPC4 inh inactive, TRPC6 inhibitor inactive, TRPC4 PAM inactive, TRPC6 act inactive and TRPC4 agonist 154*.
Screening O=c1c2[nH]c3ccccc3c2ncn1C1CCCCC1 returned TRPC4 inh inactive, TRPC6 inhibitor inactive, TRPC4 PAM inactive, TRPC6 act inactive and TRPC4 agonist inactive.
Screening CCOC(=O)c1c(NC(=O)COC(=O)Cn2cnc3c2c(=O)n(C)c(=O)n3C)sc(C)c1CC returned TRPC4 inh -7*, TRPC6 inhibitor inactive, TRPC4 PAM inactive, TRPC6 act inactive and TRPC4 agonist inactive.
For NC(=O)c1nsc(C(=O)N(Cc2ccco2)C(C(=O)NCc2ccc(F)cc2)c2ccc(O)cc2)c1N (stereo not drawn) the results were TRPC4 inh -6*, TRPC6 inhibitor inactive, TRPC4 PAM inactive, TRPC6 act inactive and TRPC4 agonist inactive.
For S=C(NCc1ccco1)N1CCN(c2cccc(Cl)c2)CC1 the results were TRPC4 inh -5*, TRPC6 inhibitor inactive, TRPC4 PAM inactive, TRPC6 act inactive and TRPC4 agonist inactive.
Screening Cc1ccc(C(=O)C2=C(O)C(=O)N(Cc3cccnc3)C2c2ccc(Cl)c(Cl)c2)o1 (stereo not drawn) returned TRPC4 inh -6*, TRPC6 inhibitor inactive, TRPC4 PAM inactive, TRPC6 act inactive and TRPC4 agonist inactive.
`Cc1cc([N+](=O)[O-])nn1CC(=O)N1c2ccccc2CC1C` (stereo not drawn) gave TRPC4 inh inactive, TRPC6 inhibitor inactive, TRPC4 PAM inactive, TRPC6 act inactive and TRPC4 agonist inactive.
COC(=O)[C@@]12CCCN1[C@H](c1ccc(-c3ccccc3)cc1)[C@@H]1C(=O)N(C)C(=O)[C@@H]12 was read as TRPC4 inh inactive, TRPC6 inhibitor inactive, TRPC4 PAM inactive, TRPC6 act inactive and TRPC4 agonist inactive.
For COc1cc(C(=O)N(CCc2ccccc2)C2=CC3CCC(C2)N3C)cc(OC)c1OC (stereo not drawn) the results were TRPC4 inh -7*, TRPC6 inhibitor inactive, TRPC4 PAM inactive, TRPC6 act inactive and TRPC4 agonist inactive.
Screening CC(C)(C)[C@H]1C=C(C(=O)Nc2ccccc2)O[C@@H](OCc2ccc(CO)cc2)C1 returned TRPC4 inh inactive, TRPC6 inhibitor inactive, TRPC4 PAM inactive, TRPC6 act inactive and TRPC4 agonist inactive.
